Tm and folding enthalpy data for 54 sequences are collected here from the array DNA melting data of Ke et al. (doi:10.1101/2024.01.08.574731).

Data set [1] in a line: melting temperature; fluorescence melt of hairpins on a sequencing array, two-state fit, raised by 9.35 °C to match UV melts. The note with it: sodium 0.088 M. In outline: (§1)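 Cy3 fluorescence of library hairpins on a sequenced MiSeq flow cell, with annealed Cy3 and quencher oligos, was imaged in 50 mM Na-HEPES pH 8.0, 25 mM NaCl in 2.5 °C steps up to 60 °C. Signals were normalised to pre-quench Cy3 and to control variants. Melting temperature and folding enthalpy came from bootstrapped two-state fits, inverse-variance combined over four replicates. Fitted temperatures were raised by 9.35 °C to match UV melts.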

A short description of data set [2]: folding enthalpy; higher = less favourable; fluorescence melt of hairpins on a sequencing array, two-state fit. Conditions: sodium 0.088 M. In outline: as §1

Turning to GTGCTACGAAAGTAACAC (((.(((....))).))), the Tm in data set [1] was found to be 46.7 °C. In addition, the folding enthalpy in data set [2] is -32.7 kcal/mol.

As for GTGCTACGAAAGTACAC (((.(((....)))))), the Tm in data set [1] is 45.3 °C. Also, the folding enthalpy in data set [2] is -25.5 kcal/mol.

In the case of GTGCTCCGAAAGGAACAC (((.(((....))).))), in data set [1], the Tm was determined as 52.2 °C. In data set [2], the folding enthalpy was -46.5 kcal/mol.

With GTGCTCGAAAGAGGACAC ((((((....)))..))), the Tm in data set [1] was determined as 49.8 °C. Also, the folding enthalpy in data set [2] is -15.6 kcal/mol.

Take GTGCTCGAAAGAGGTCAC ((((((....)))..))): the Tm in data set [1] came out at 35.5 °C. Besides, the folding enthalpy in data set [2] is -15.8 kcal/mol.

On to GTGCTCGAAAGAGTGCAC ((((((....)))..))), for which the Tm in data set [1] came to 48.7 °C. The folding enthalpy in data set [2] was -24 kcal/mol.

With GTGCTCGGAAACGAGCGC (.(((((....))))).), the Tm in data set [1] was found to be 64.5 °C. For the same sequence, in data set [2], the folding enthalpy is -19.4 kcal/mol.

As for GTGCTCTCGAAAGAGCAC (((..(((....)))))), the Tm in data set [1] came to 62.6 °C. Besides, the folding enthalpy in data set [2] is -40.3 kcal/mol.

Regarding GTGCTGGGAAACCAACAC (((.(((....))).))), the Tm in data set [1] was found to be 44 °C. The folding enthalpy in data set [2] was -36.9 kcal/mol.

With GTGCTGGGAAACCAGTAC ((.((((....)))).)), the Tm in data set [1] worked out at 51.7 °C. The folding enthalpy in data set [2] was -39.6 kcal/mol.

In the case of GTGCTTACGAAAGTACAC (((..(((....)))))), in data set [1], the Tm stood at 34 °C. The folding enthalpy in data set [2] was -9.43 kcal/mol.

As for GTGCTTGGAAACAAGTAC ((.((((....)))).)), in data set [1], the Tm turned out to be 49.2 °C. For the same sequence, the folding enthalpy in data set [2] is -32.3 kcal/mol.

For the sequence GTGGAAACGAAAGTTCAC (((..(((....)))))), the Tm in data set [1] was 33.7 °C. Moreover, the folding enthalpy in data set [2] is -19.5 kcal/mol.

Consider GTGGAACGAAAGTTGCAC (((.(((....))).))), for which, in data set [1], the Tm is 56.5 °C. The folding enthalpy in data set [2] was -40.3 kcal/mol.

Turning to GTGGAAGCGAAAGCTCAC (((..(((....)))))), in data set [1], the Tm came out at 44.3 °C. In addition, the folding enthalpy in data set [2] was -18.8 kcal/mol.

Consider GTGGAAGGAAACTTCTAC ((.((((....)))).)), for which the Tm in data set [1] is 39.3 °C. The folding enthalpy in data set [2] is -27.8 kcal/mol.

Take GTGGACGAAAGTCACCAC ((((((....)))..))): in data set [1], the Tm was determined as 38 °C. In data set [2], the folding enthalpy is -16.4 kcal/mol.

As for GTGGACGAAAGTCCCCAC ((((((....)))..))), the Tm in data set [1] was 37.2 °C. In data set [2], the folding enthalpy is -8.05 kcal/mol.

As to GTGGACGAAAGTCGCAC ((((((....))).))), in data set [1], the Tm amounted to 50.4 °C. In addition, in data set [2], the folding enthalpy was -15.5 kcal/mol.

GTGGACGAAAGTCTGCAC ((((((....)))..))): in data set [1], the Tm is 40.6 °C. Besides, the folding enthalpy in data set [2] is -15.7 kcal/mol.

Regarding GTGGACGGAAACACCCAC ((((..(....)..)))), in data set [1], the Tm came out at 30.4 °C. For the same sequence, the folding enthalpy in data set [2] is -12.2 kcal/mol.

Take GTGGAGCCGAAAGGCCAC (((..(((....)))))): the Tm in data set [1] came out at 50.5 °C. For the same sequence, the folding enthalpy in data set [2] is -13.7 kcal/mol.

Regarding GTGGCACCGAAAGGTCAC (((..(((....)))))), the Tm in data set [1] is 42.6 °C. Moreover, the folding enthalpy in data set [2] is -14.9 kcal/mol.

GTGGCAGGAAACTGTCAC (((.(((....))).))): the Tm in data set [1] came to 54.3 °C. Besides, the folding enthalpy in data set [2] is -41 kcal/mol.

For the sequence GTGGCCGAAAGGCAGCAC ((((((....)))..))), the Tm in data set [1] was 46.3 °C. Besides, the folding enthalpy in data set [2] is -14.1 kcal/mol.

Take GTGGCCTCGAAAGAGCAC (((..(((....)))))): in data set [1], the Tm is 37.4 °C. In data set [2], the folding enthalpy was -14.7 kcal/mol.

Consider GTGGCGGGAAACCGCTAC ((.((((....)))).)), for which, in data set [1], the Tm came out at 58.3 °C. For the same sequence, the folding enthalpy in data set [2] was -19.3 kcal/mol.

Regarding GTGGCTCCGAAAGGACAC (((..(((....)))))), in data set [1], the Tm came out at 47.8 °C. Further, in data set [2], the folding enthalpy is -14.6 kcal/mol.

GTGGCTGCGAAAGCACAC (((..(((....)))))): the Tm in data set [1] was 47.8 °C. Also, the folding enthalpy in data set [2] is -11.5 kcal/mol.

In the case of GTGGGAACGAAAGTTCAC (((..(((....)))))), the Tm in data set [1] worked out at 54.9 °C. Further, the folding enthalpy in data set [2] was -34.3 kcal/mol.

In the case of GTGGGAGGAAACTCCTAC ((.((((....)))).)), the Tm in data set [1] was 46.8 °C. In addition, the folding enthalpy in data set [2] is -25.1 kcal/mol.

For the sequence GTGGGAGGAAACTCCTGC (..((((....))))..), the Tm in data set [1] was determined as 37.8 °C. Besides, the folding enthalpy in data set [2] is -17.4 kcal/mol.

As for GTGGGAGGAAACTTCCAC ((((.((....)).)))), the Tm in data set [1] was determined as 49.2 °C. Moreover, in data set [2], the folding enthalpy was -41.1 kcal/mol.

Consider GTGGGCGAAAGCCCGCAC ((((((....)))..))), for which the Tm in data set [1] was 58.6 °C. Also, in data set [2], the folding enthalpy is -10.2 kcal/mol.

Take GTGGGCGAAAGCCGCAC ((((((....))).))): the Tm in data set [1] stood at 55.4 °C. Moreover, the folding enthalpy in data set [2] was -13.8 kcal/mol.

Take GTGGGCGGAAACGCCTAC ((.((((....)))).)): the Tm in data set [1] turned out to be 56.5 °C. The folding enthalpy in data set [2] is -16.3 kcal/mol.

With GTGGGCGGAAACGCTCAC (((.(((....))).))), in data set [1], the Tm turned out to be 59.6 °C. Besides, the folding enthalpy in data set [2] was -34.3 kcal/mol.

For GTGGGCGGAAACGCTCGC (.(.(((....))).).), the Tm in data set [1] came to 49.9 °C. For the same sequence, the folding enthalpy in data set [2] was -21.3 kcal/mol.

As for GTGGGGCGAAAGCCCAC (((.(((....)))))), the Tm in data set [1] worked out at 62.6 °C. The folding enthalpy in data set [2] is -12.8 kcal/mol.

As to GTGGGGCGAAAGCCTCAC (((.(((....))).))), the Tm in data set [1] turned out to be 67.6 °C. Besides, the folding enthalpy in data set [2] is -30.2 kcal/mol.

In the case of GTGGGGGGAAACCCTCAC (((.(((....))).))), the Tm in data set [1] is 52.6 °C. Also, the folding enthalpy in data set [2] was -30.3 kcal/mol.

For GTGGGGTCGAAAGACCAC (((..(((....)))))), in data set [1], the Tm is 63.1 °C. For the same sequence, in data set [2], the folding enthalpy was -19.2 kcal/mol.

For the sequence GTGGTAGAAATACCAC ((((((....)))))), in data set [1], the Tm was 53.6 °C. Also, the folding enthalpy in data set [2] was -36.1 kcal/mol.

Consider GTGGTAGGAAACCACCAC (((((.(....).))))), for which the Tm in data set [1] came to 49.4 °C. For the same sequence, in data set [2], the folding enthalpy is -22.5 kcal/mol.

Turning to GTGGTAGGAAACTACCAC (((((((....))))))), in data set [1], the Tm was found to be 61.2 °C. Further, in data set [2], the folding enthalpy was -54.9 kcal/mol.

On to GTGGTAGGAAACTACCGC (.(((((....))))).), for which the Tm in data set [1] came out at 52.5 °C. In addition, the folding enthalpy in data set [2] was -32.5 kcal/mol.

On to GTGGTAGGAAACTACTAC ((.((((....)))).)), for which, in data set [1], the Tm was found to be 41.8 °C. Further, in data set [2], the folding enthalpy was -32.2 kcal/mol.

As to GTGGTAGGAAACTATCGC (.(.(((....))).).), in data set [1], the Tm worked out at 31.1 °C. In data set [2], the folding enthalpy was -18.1 kcal/mol.

With GTGGTAGGAAACTGCCAC ((((.((....)).)))), in data set [1], the Tm is 54.1 °C. Moreover, the folding enthalpy in data set [2] is -50 kcal/mol.

Turning to GTGGTATCGAAAGATCAC (((..(((....)))))), the Tm in data set [1] was 33.3 °C. The folding enthalpy in data set [2] is -23.8 kcal/mol.

Regarding GTGGTCCCGAAAGGGCAC (((..(((....)))))), the Tm in data set [1] came to 42.5 °C. Besides, in data set [2], the folding enthalpy was -14.8 kcal/mol.

On to GTGGTCGAAAGACACAC ((((((....))).))), for which, in data set [1], the Tm is 50.3 °C. In data set [2], the folding enthalpy was -26.6 kcal/mol.

As to GTGGTCGAAAGACTCCAC ((((((....)))..))), the Tm in data set [1] was 38.9 °C. Also, in data set [2], the folding enthalpy is -13.7 kcal/mol.

As to GTGGTCGGAAACGGCCAC ((((.((....)).)))), the Tm in data set [1] was 63.5 °C. The folding enthalpy in data set [2] was -33.7 kcal/mol.
